Measurements from different studies.
Protocols differ between the studies behind these lines.
Target: Adenosine receptor A2a (ADORA2A, Homo sapiens, UniProt P29274)

`CCCCN1CCCn2c1nc1c2c(=O)n(CCC)c(=O)n1CCC` has a Ki of 1390 nM (ligand displacement, radioligand; cell membranes).
`C#CCCCCC(=O)NCCNC(=O)COc1ccc(-c2nc3c([nH]2)c(=O)n(CCC)c(=O)n3CCC)cc1` gave a Ki of 23.2 nM (ligand displacement, radioligand; cell membranes).
`Nc1nc(-c2ccccc2Cl)nn1C(=O)CCc1ccccc1` gave a Ki of 630 nM (ligand displacement, radioligand; cell membranes).
`Oc1cccc(Nc2nc(-c3ccc(F)cc3F)cs2)c1` has a Ki of 5100 nM (cell-free assay).
The Ki of `CNC(=O)[C@@]12C[C@@H]1[C@@H](n1cnc3c(NCc4cccc(C#CCCCCCc5cn(-c6ccc(F)c(N)c6)nn5)c4)nc(Cl)nc31)[C@H](O)[C@@H]2O` is reported as 550 nM (ligand displacement, radioligand; cell membranes).
With `c1coc(-c2nc3cc(CCN4CCOCC4)ccc3o2)c1` the Ki was 11000 nM (ligand displacement, radioligand; cell membranes).
`Cc1cccc(-c2nc(N)n(C(=O)CCc3ccccc3)n2)c1` gave a Ki of 250 nM (ligand displacement, radioligand; cell membranes).
`CC(C)CN1CCCn2c1nc1c2c(=O)n(C)c(=O)n1C` has a Ki of 930 nM (ligand displacement, radioligand; cell membranes).
For `Nc1nc(I)nc2c1ncn2[C@H]1[C@H](O)[C@H](O)[C@]2(CCl)C[C@H]12`, the Ki was 5350 nM (ligand displacement, radioligand).
`c1coc(-c2nc3cc(CN4CCCCC4)ccc3o2)c1` gave a Ki of 19000 nM (ligand displacement, radioligand; cell membranes).
For `CCNC(=O)[C@H]1O[C@@H](n2cnc3c(N)nc(NN=C[C@H]4CCC=CO4)nc32)[C@H](O)[C@@H]1O`, the Ki was 3.76 nM (ligand displacement, radioligand).
With `c1ccc2[nH]c(-c3nc4ccccc4[nH]3)nc2c1` the Ki was 140 nM (ligand displacement, radioligand; cell membranes).
